Assays:
[1] = Percentage unbound in Crl:NMRI(Han) mouse plasma at 1 uM after 5 hrs by equilibrium dialysis method; format: ADME, cell-free
Procedure, shortened: (§1)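 Equilibrium dialysis (12-14 kDa membrane) of plasma or brain homogenate from naïve male Sprague-Dawley rats or Crl:NMRI(Han) mice. Donor side spiked to 1 µM final; receiver phosphate buffer pH 7.4; 37°C for 5 h. Buffer phase quantified by LC-MS. Brain fu corrected for homogenate dilution to intact tissue. Mean of two independent determinations.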

[2] = Total plasma concentration in wild type Sprague-Dawley rat expressing Abcb1a at 5 mg/kg/day administered through continuous minipump treatment for 3 days by UPLC-MS analysis; format: ADME, organism-based; conditions: other: continuous minipump
Procedure, shortened: (§2)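 Drug was infused subcutaneously by osmotic minipump for 3 days to steady state, at 1 µl/h in mice and 10 µl/h in rats, with doses derived from body weight and delivery rate. Animals were decapitated. Plasma came from EDTA trunk blood spun at 5000 g for 10 min at 4 °C. Whole brain was homogenised 1:4 in 70% acetonitrile and the supernatant kept. Samples were protein-precipitated with internal standard and analysed by UPLC. n=3-5, mean ± SEM.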

[3] = Total drug level in wild type Sprague-Dawley rat brain expressing Abcb1a at 5 mg/kg/day administered through continuous minipump treatment for 3 days by UPLC-MS analysis; format: ADME, organism-based; conditions: other: continuous minipump, read-out: Drug uptake; procedure, shortened: as §2
[4] = Total brain to plasma partition coefficient of the compound in wild type Sprague-Dawley rat expressing Abcb1a at 5 mg/kg/day administered through continuous minipump treatment for 3 days; conditions: brain and plasma, other: continuous minipump
[5] = Total plasma concentration in mdr1a-deficient rat at 5 mg/kg/day administered through continuous minipump treatment for 3 days by UPLC-MS analysis; format: ADME, organism-based; conditions: other: continuous minipump; procedure, shortened: as §2
[6] = Total drug level in mdr1a-deficient rat brain at 5 mg/kg/day administered through continuous minipump treatment for 3 days by UPLC-MS analysis; format: ADME, organism-based; conditions: other: continuous minipump, read-out: Drug uptake; procedure, shortened: as §2
[7] = Total brain to plasma partition coefficient of the compound in mdr1a-deficient Sprague-Dawley rat at 5 mg/kg/day administered through continuous minipump treatment for 3 days; conditions: brain and plasma, other: continuous minipump
[8] = Total drug level in wild type Crl:CF1 mouse brain expressing Abcb1a mutant at 4 mg/kg/day administered through continuous minipump treatment for 3 days by UPLC-MS analysis; format: ADME, organism-based; conditions: other: continuous minipump, read-out: Drug uptake; procedure, shortened: as §2
[9] = Total brain to plasma partition coefficient of the compound in wild type Crl:CF1 mouse expressing Abcb1a mutant at 4 mg/kg/day administered through continuous minipump treatment for 3 days; conditions: brain and plasma, other: continuous minipump
[10] = Total plasma concentration in mdr1a-deficient mouse at 4 mg/kg/day administered through continuous minipump treatment for 3 days by UPLC-MS analysis; format: ADME, organism-based; conditions: other: continuous minipump; procedure, shortened: as §2
[11] = Total drug level in mdr1a-deficient mouse brain at 4 mg/kg/day administered through continuous minipump treatment for 3 days by UPLC-MS analysis; format: ADME, organism-based; conditions: other: continuous minipump, read-out: Drug uptake; procedure, shortened: as §2
[12] = Total brain to plasma partition coefficient of the compound in mdr1a-deficient mouse at 4 mg/kg/day administered through continuous minipump treatment for 3 days; conditions: other: continuous minipump
[13] = Percentage unbound in Sprague-Dawley rat plasma at 1 uM after 5 hrs by equilibrium dialysis method; format: ADME, cell-free; procedure, shortened: as §1
[14] = Percentage unbound in Sprague-Dawley rat brain at 1 uM after 5 hrs by equilibrium dialysis method; format: ADME, tissue-based; procedure, shortened: as §1
[15] = Total plasma concentration in wild type Crl:CF1 mouse expressing Abcb1a mutant at 4 mg/kg/day administered through continuous minipump treatment for 3 days by UPLC-MS analysis; format: ADME, organism-based; conditions: other: continuous minipump; procedure, shortened: as §2
[16] = Unbound brain to plasma partition coefficient of the compound in wild type Sprague-Dawley rat expressing Abcb1a at 5 mg/kg/day administered through continuous minipump treatment for 3 days; format: ADME, organism-based; conditions: other: continuous minipump, read-out: K(p,uu,brain)
Procedure, shortened: (§3)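 Kp,uu = Cbrain,total × fu,brain / Cplasma,total × fu,plasma, using steady-state totals from 3-day subcutaneous minipump infusion. Free fractions came from equilibrium dialysis (12-14 kDa membrane) of naive Sprague-Dawley rat or NMRI mouse plasma or brain homogenate spiked to 1 µM final, against pH 7.4 phosphate buffer for 5 h at 37 °C, read by LC-MS and corrected for brain dilution. fu is the mean of two determinations.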

[17] = Unbound brain to plasma partition coefficient of the compound in mdr1a-deficient rat at 5 mg/kg/day administered through continuous minipump treatment for 3 days; format: ADME, organism-based; conditions: other: continuous minipump, read-out: K(p,uu,brain); procedure, shortened: as §3
[18] = Percentage unbound in Crl:NMRI(Han) mouse brain at 1 uM after 5 hrs by equilibrium dialysis method; format: ADME, tissue-based; procedure, shortened: as §1
[19] = Unbound brain to plasma partition coefficient of the compound in wild type Crl:CF1 mouse expressing Abcb1a mutant at 4 mg/kg/day administered through continuous minipump treatment for 3 days; format: ADME, organism-based; conditions: other: continuous minipump, read-out: K(p,uu,brain); procedure, shortened: as §3
[20] = Unbound brain to plasma partition coefficient of the compound in mdr1a-deficient mouse at 4 mg/kg/day administered through continuous minipump treatment for 3 days; format: ADME, organism-based; conditions: other: continuous minipump, read-out: K(p,uu,brain); procedure, shortened: as §3
[21] = Total plasma concentration in wild type Sprague-Dawley rat expressing Abcb1a at 9 mg/kg/day administered through continuous minipump treatment for 3 days by UPLC-MS analysis; format: ADME, organism-based; conditions: other: continuous minipump; procedure, shortened: as §2
[22] = Total drug level in wild type Sprague-Dawley rat brain expressing Abcb1a at 9 mg/kg/day administered through continuous minipump treatment for 3 days by UPLC-MS analysis; format: ADME, organism-based; conditions: other: continuous minipump, read-out: Drug uptake; procedure, shortened: as §2
[23] = Total brain to plasma partition coefficient of the compound in wild type Sprague-Dawley rat expressing Abcb1a at 9 mg/kg/day administered through continuous minipump treatment for 3 days; format: ADME, organism-based; conditions: brain and plasma, other: continuous minipump
[24] = Total plasma concentration in mdr1a-deficient rat at 9 mg/kg/day administered through continuous minipump treatment for 3 days by UPLC-MS analysis; format: ADME, organism-based; conditions: other: continuous minipump; procedure, shortened: as §2
[25] = Total drug level in mdr1a-deficient rat brain at 9 mg/kg/day administered through continuous minipump treatment for 3 days by UPLC-MS analysis; format: ADME, organism-based; conditions: other: continuous minipump, read-out: Drug uptake; procedure, shortened: as §2
[26] = Total brain to plasma partition coefficient of the compound in mdr1a-deficient rat at 9 mg/kg/day administered through continuous minipump treatment for 3 days; format: ADME, organism-based; conditions: brain and plasma, other: continuous minipump
[27] = Total plasma concentration in wild type Crl:CF1 mouse expressing Abcb1a mutant at 12 mg/kg/day administered through continuous minipump treatment for 3 days by UPLC-MS analysis; format: ADME, organism-based; conditions: other: continuous minipump; procedure, shortened: as §2
[28] = Total drug level in wild type Crl:CF1 mouse brain expressing Abcb1a mutant at 12 mg/kg/day administered through continuous minipump treatment for 3 days by UPLC-MS analysis; format: ADME, organism-based; conditions: other: continuous minipump, read-out: Drug uptake; procedure, shortened: as §2
[29] = Total brain to plasma partition coefficient of the compound in wild type Crl:CF1 mouse expressing Abcb1a mutant at 12 mg/kg/day administered through continuous minipump treatment for 3 days; format: ADME, organism-based; conditions: brain and plasma, other: continuous minipump
Procedure, shortened: (§4)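 Rats (SD-Abcb1a knockout or wild-type, 350-500 g) or mice (Crl:CF1-Abcb1a mutant or CF-1 background, 25-45 g) received drug by subcutaneous osmotic minipump (pump content as free base) for 3 days to steady state. After decapitation, trunk EDTA plasma and whole brain (homogenised 1:4 in 70% acetonitrile) were assayed by UPLC. Kp = total brain/total plasma concentration. n=3-5, mean ± SEM.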

[30] = Total plasma concentration in mdr1a-deficient mouse at 12 mg/kg/day administered through continuous minipump treatment for 3 days by UPLC-MS analysis; format: ADME, organism-based; conditions: other: continuous minipump; procedure, shortened: as §2
[31] = Total drug level in mdr1a-deficient mouse brain at 12 mg/kg/day administered through continuous minipump treatment for 3 days by UPLC-MS analysis; format: ADME, organism-based; conditions: other: continuous minipump, read-out: Drug uptake; procedure, shortened: as §2
[32] = Total brain to plasma partition coefficient of the compound in mdr1a-deficient mouse at 12 mg/kg/day administered through continuous minipump treatment for 3 days; format: ADME, organism-based; conditions: other: continuous minipump; procedure, shortened: as §4
[33] = Unbound brain to plasma partition coefficient of the compound in wild type Sprague-Dawley rat expressing Abcb1a at 9 mg/kg/day administered through continuous minipump treatment for 3 days; format: ADME, organism-based; conditions: other: continuous minipump, read-out: K(p,uu,brain)
[34] = Unbound brain to plasma partition coefficient of the compound in mdr1a-deficient rat at 9 mg/kg/day administered through continuous minipump treatment for 3 days; format: ADME, organism-based; conditions: other: continuous minipump, read-out: K(p,uu,brain)
[35] = Unbound brain to plasma partition coefficient of the compound in wild type Crl:CF1 mouse expressing Abcb1a mutant at 12 mg/kg/day administered through continuous minipump treatment for 3 days; format: ADME, organism-based; conditions: other: continuous minipump, read-out: K(p,uu,brain); procedure, shortened: as §3
[36] = Unbound brain to plasma partition coefficient of the compound in mdr1a-deficient mouse at 12 mg/kg/day administered through continuous minipump treatment for 3 days; format: ADME, organism-based; conditions: other: continuous minipump, read-out: K(p,uu,brain); procedure, shortened: as §3

Question: With `Cc1nc2n(c(=O)c1CCN1CCC(c3noc4cc(F)ccc34)CC1)CCCC2` [RISPERIDONE] as the compound, how does the fraction unbound at 5 h, 1 µM [1] read?
Answer: 0.27

Question: And the concentration at 72 h [2]?
Answer: 0.194 µg/mL

Question: What about the concentration at 72 h [3] of the same compound?
Answer: 41 ng/g

Question: And the Kp at 72 h [4]?
Answer: 0.22

Question: What about the concentration at 72 h [5] of the same compound?
Answer: 0.168 µg/mL

Question: And the concentration at 72 h [6]?
Answer: 295 ng/g

Question: And the Kp at 72 h [7]?
Answer: 1.9

Question: What about the concentration at 72 h [8] of the same compound?
Answer: 21 ng/g

Question: What about the Kp at 72 h [9] of the same compound?
Answer: 0.52

Question: And the concentration at 72 h [10]?
Answer: 0.04 µg/mL

Question: What about the concentration at 72 h [11] of the same compound?
Answer: 149 ng/g

Question: What about the Kp at 72 h [12] of the same compound?
Answer: 3.8

Question: And the fraction unbound at 5 h, 1 µM [13]?
Answer: 0.11

Question: What about the fraction unbound at 5 h, 1 µM [14] of the same compound?
Answer: 0.09

Question: And the concentration at 72 h [15]?
Answer: 0.043 µg/mL

Question: What about the Kp uu at 72 h [16] of the same compound?
Answer: 0.17

Question: What about the Kp uu at 72 h [17] of the same compound?
Answer: 1.4

Question: What about the fraction unbound at 5 h, 1 µM [18] of the same compound?
Answer: 0.058

Question: And the Kp uu at 72 h [19]?
Answer: 0.11

Question: And the Kp uu at 72 h [20]?
Answer: 0.81

Question: With `COc1ccc(C(CN(C)C)C2(O)CCCCC2)cc1.Cl` (stereo not given) [VENLAFAXINE HYDROCHLORIDE] as the compound, how does the fraction unbound at 5 h, 1 µM [1] read?
Answer: > 0.99

Question: What about the concentration at 72 h [21] of the same compound?
Answer: 0.05 µg/mL

Question: What about the concentration at 72 h [22] of the same compound?
Answer: 158 ng/g

Question: What about the Kp at 72 h [23] of the same compound?
Answer: 3.3

Question: What about the concentration at 72 h [24] of the same compound?
Answer: 0.063 µg/mL

Question: What about the concentration at 72 h [25] of the same compound?
Answer: 389 ng/g

Question: What about the Kp at 72 h [26] of the same compound?
Answer: 6.3

Question: What about the concentration at 72 h [27] of the same compound?
Answer: 0.085 µg/mL

Question: What about the concentration at 72 h [28] of the same compound?
Answer: 403 ng/g

Question: And the Kp at 72 h [29]?
Answer: 4.7

Question: What about the concentration at 72 h [30] of the same compound?
Answer: 0.105 µg/mL

Question: And the concentration at 72 h [31]?
Answer: 828 ng/g

Question: What about the Kp at 72 h [32] of the same compound?
Answer: 8.3

Question: And the fraction unbound at 5 h, 1 µM [13]?
Answer: 0.64

Question: What about the fraction unbound at 5 h, 1 µM [14] of the same compound?
Answer: 0.092

Question: What about the Kp uu at 72 h [33] of the same compound?
Answer: 0.45

Question: And the Kp uu at 72 h [34]?
Answer: 0.89

Question: What about the fraction unbound at 5 h, 1 µM [18] of the same compound?
Answer: 0.18

Question: What about the Kp uu at 72 h [35] of the same compound?
Answer: 0.86

Question: What about the Kp uu at 72 h [36] of the same compound?
Answer: 1.4
